Measurements reported in ChEMBL document CHEMBL4364301 (Eur J Med Chem, 2019).

How the values were obtained:
[1] = tested on: VCaP; experiment: Antiproliferative activity against human VCaP cells assessed as T/C value at 3.2 x 10^-2 uM incubated for 96 hrs by propidium iodide based 2D monolayer assay; format: functional
Outline: (§1)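 VCaP cells in RPMI 1640 with 10% FCS at 37 °C, 5% CO2, seeded 4,000–20,000 cells/well and left 24 h before dosing. Compounds from DMSO stocks were diluted in half-log steps in medium, 10 concentrations 0.0032–100 μM, triplicate wells, max 0.3% DMSO. After 96 h, cells were washed, stained with 7 μg/ml propidium iodide plus 0.1% Triton X-100 for 1–2 h at room temperature, and fluorescence read at ex 530/em 620 nm.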

[2] = tested on: VCaP; experiment: Antiproliferative activity against human VCaP cells assessed as T/C value at 3.2 x 10^-1 uM incubated for 96 hrs by propidium iodide based 2D monolayer assay; format: functional; outline: as §1
[3] = tested on: LNCaP; experiment: Antiproliferative activity against human LNCAP cells assessed as T/C value at 3.2 x 10^-1 uM incubated for 96 hrs by propidium iodide based 2D monolayer assay; format: functional
Outline: (§2)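 Cells were kept in RPMI 1640 with 25 mM HEPES, 10% FCS and gentamicin at 37 °C under 5% CO2, and plated at 4,000-20,000 cells/well. After 24 h recovery, compound in medium or medium alone (control wells) was added at 10 half-log concentrations from 0.0032 to 100 µM, in triplicate, with at most 0.3% DMSO. After 96 h, wells were PBS-washed, stained with 7 µg/ml PI and 0.1% Triton X-100, and fluorescence read at 530/620 nm. IC50 came from a 4-parameter fit, geometric mean.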

[4] = tested on: LNCaP; experiment: Antiproliferative activity against human LNCAP cells assessed as T/C value at 1 x 10^1 uM incubated for 96 hrs by propidium iodide based 2D monolayer assay; format: functional; outline: as §2
[5] = tested on: CWR22R; experiment: Antiproliferative activity against human 22Rv1 cells assessed as T/C value at 3.2 x 10^-3 uM incubated for 96 hrs by propidium iodide based 2D monolayer assay; format: functional; outline: as §2
[6] = tested on: CWR22R; experiment: Antiproliferative activity against human 22Rv1 cells assessed as T/C value at 1 x 10^-2 uM incubated for 96 hrs by propidium iodide based 2D monolayer assay; format: functional; outline: as §2
[7] = tested on: CWR22R; experiment: Antiproliferative activity against human 22Rv1 cells assessed as T/C value at 3.2 uM incubated for 96 hrs by propidium iodide based 2D monolayer assay; format: functional; outline: as §2
[8] = tested on: CWR22R; experiment: Antiproliferative activity against human 22Rv1 cells assessed as T/C value at 1 x 10^1 uM incubated for 96 hrs by propidium iodide based 2D monolayer assay; format: functional; outline: as §2
[9] = tested on: CWR22R; experiment: Antiproliferative activity against human 22Rv1 cells assessed as T/C value at 3.2 x 10^1 uM incubated for 96 hrs by propidium iodide based 2D monolayer assay; format: functional; outline: as §2
[10] = tested on: DU-145; experiment: Antiproliferative activity against human DU145 cells assessed as T/C value at 1 x 10^-2 uM incubated for 96 hrs by propidium iodide based 2D monolayer assay; format: functional
Outline: as §2, with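 “After” for “Cells were kept in RPMI 1640 with 25 mM HEPES, 10% FCS and gentamicin at 37 °C under 5% CO2, and plated at 4,000-20,000 cells/well. After”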

[11] = tested on: DU-145; experiment: Antiproliferative activity against human DU145 cells assessed as T/C value at 1 x 10^-1 uM incubated for 96 hrs by propidium iodide based 2D monolayer assay; format: functional
Outline: as §2, with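 “After” for “Cells were kept in RPMI 1640 with 25 mM HEPES, 10% FCS and gentamicin at 37 °C under 5% CO2, and plated at 4,000-20,000 cells/well. After”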

[12] = tested on: DU-145; experiment: Antiproliferative activity against human DU145 cells assessed as T/C value at 3.2 x 10^-1 uM incubated for 96 hrs by propidium iodide based 2D monolayer assay; format: functional
Outline: as §2, with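 “After” for “Cells were kept in RPMI 1640 with 25 mM HEPES, 10% FCS and gentamicin at 37 °C under 5% CO2, and plated at 4,000-20,000 cells/well. After”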

[13] = tested on: MCF7; experiment: Antiproliferative activity against human MCF7 cells assessed as T/C value at 3.2 x 10^-3 uM incubated for 96 hrs by propidium iodide based 2D monolayer assay; format: functional
[14] = tested on: MCF7; experiment: Antiproliferative activity against human MCF7 cells assessed as T/C value at 3.2 uM incubated for 96 hrs by propidium iodide based 2D monolayer assay; format: functional
[15] = Metabolic stability in liver microsomes (unknown origin) assessed as intrinsic clearance per mg of protein at 3 uM measured upto 45 mins in presence of NADPH by LC-MS/MS analysis; format: ADME, Microsome; settings: read-out: CLH
Outline: (§3)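 Pooled liver microsomes at 0.5 mg/mL protein in 0.1 M phosphate buffer pH 7.4 were incubated with 3 μM compound (0.25% DMSO) at 37 °C. Reactions were started with 1 mM NADPH and sampled at 0, 5, 15, 30 and 45 min. A minus-NADPH control ran for 45 min. Reactions were quenched in methanol and analysed by LC-MS/MS to give CLint and t1/2.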

[16] = Metabolic stability in liver microsomes (unknown origin) assessed as half life at 3 uM measured upto 45 mins in presence of NADPH by LC-MS/MS analysis; format: ADME, Microsome; outline: as §3
[17] = Protein binding in plasma (unknown origin) at 5 uM by LC-MS/MS analysis; format: ADME, cell-free; settings: read-out: PPB (converted)
Outline: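 Compound at 5 μM final in 100% plasma was dialysed against pH 7.4 buffer by equilibrium dialysis at 37 °C. Both sides were quantified by LC-MS/MS, unbound fraction was calculated, and results are given as % bound from duplicate experiments.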

[18] = target: hERG (KCNH2) (Homo sapiens, UniProt Q12809); experiment: Inhibition of human ERG expressed in CHO cells at 25 uM by whole-cell voltage-clamp analysis relative to control; format: cell-based; settings: CHO cells expressing human ERG
Outline: (§4)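 CHO cells expressing hERG were held in Dulbecco's PBS with Ca/Mg, pH 7–7.2, at room temperature. Tail currents were recorded by automated whole-cell voltage clamp after 300 s exposure. […] Quinidine served as positive control and 0.25% DMSO buffer as negative control.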

[19] = target: Voltage-gated inwardly rectifying potassium channel KCNH2 (Homo sapiens, UniProt Q12809); experiment: Inhibition of human ERG expressed in CHO cells by whole-cell voltage-clamp analysis; format: cell-based; outline: as §4
Chain of Voltage-gated inwardly rectifying potassium channel KCNH2 (Q12809 whole entry): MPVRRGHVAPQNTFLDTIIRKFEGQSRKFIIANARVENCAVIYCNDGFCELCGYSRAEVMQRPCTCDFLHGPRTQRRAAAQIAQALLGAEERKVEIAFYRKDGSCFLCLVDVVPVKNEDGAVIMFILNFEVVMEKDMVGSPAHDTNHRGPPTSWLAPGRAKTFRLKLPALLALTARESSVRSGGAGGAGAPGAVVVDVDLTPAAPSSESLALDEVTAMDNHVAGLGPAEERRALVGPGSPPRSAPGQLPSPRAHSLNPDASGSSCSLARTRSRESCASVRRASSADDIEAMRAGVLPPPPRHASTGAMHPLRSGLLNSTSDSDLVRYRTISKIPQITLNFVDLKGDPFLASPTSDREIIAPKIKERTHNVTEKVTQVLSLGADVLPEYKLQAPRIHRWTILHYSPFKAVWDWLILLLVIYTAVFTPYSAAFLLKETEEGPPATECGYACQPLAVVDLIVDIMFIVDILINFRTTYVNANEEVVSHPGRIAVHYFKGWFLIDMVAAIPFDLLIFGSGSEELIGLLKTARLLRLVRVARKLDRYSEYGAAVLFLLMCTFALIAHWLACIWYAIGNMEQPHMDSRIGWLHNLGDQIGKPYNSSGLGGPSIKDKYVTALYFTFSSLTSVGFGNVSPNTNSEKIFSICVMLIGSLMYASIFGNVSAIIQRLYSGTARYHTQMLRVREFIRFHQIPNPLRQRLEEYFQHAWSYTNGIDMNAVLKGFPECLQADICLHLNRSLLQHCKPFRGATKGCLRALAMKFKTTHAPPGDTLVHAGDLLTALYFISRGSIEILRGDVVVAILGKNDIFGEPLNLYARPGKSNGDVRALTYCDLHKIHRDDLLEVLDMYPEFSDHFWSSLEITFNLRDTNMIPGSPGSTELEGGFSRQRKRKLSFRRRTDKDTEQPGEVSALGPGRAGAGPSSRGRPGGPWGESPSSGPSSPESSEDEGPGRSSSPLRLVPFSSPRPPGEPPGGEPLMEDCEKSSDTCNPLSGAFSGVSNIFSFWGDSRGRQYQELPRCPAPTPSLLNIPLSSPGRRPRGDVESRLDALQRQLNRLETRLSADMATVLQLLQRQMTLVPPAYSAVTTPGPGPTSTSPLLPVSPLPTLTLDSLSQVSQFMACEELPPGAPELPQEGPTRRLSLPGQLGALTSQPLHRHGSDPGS

Chain of hERG (KCNH2) (Q12809 whole entry): as above

Row | SMILES | T/C [1] | T/C [2] | T/C [3] | T/C [4] | T/C [5] | T/C [6] | T/C [7] | T/C [8] | T/C [9] | T/C [10] | T/C [11] | T/C [12] | T/C [13] | T/C [14] | microsomal CLint at 3 µM [15] | half-life at 3 µM [16] | fraction unbound at 5 µM [17] | inhibition at 25 µM [18] | IC50 [19]
1 | CC(O)(COc1ccc(C(F)(F)C(F)(F)F)cc1)C(=O)Nc1cc(C(F)(F)F)cc(C(F)(F)F)c1 (racemic) | 90% | 99% | 93% | 9% | 106% | 109% | 29% | 9% | 5% | 108% | 113% | 123% | 103% | 57% |  |  |  |  | 
2 | CC(O)(COc1ccccc1C(F)(F)F)C(=O)Nc1ccc(S(F)(F)(F)(F)F)cc1 (racemic) | 87 - 93% | 73 - 91% | 83 - 84% | 1 - 2% | 101 - 106% | 99 - 104% | 2 - 9% | 1 - 6% | 1 - 3% | 103 - 119% | 108 - 127% | 107 - 132% |  |  | 22 µL/min/mg | 1.05 h | 0.014 | 26.3% | > 25 µM
3 | CC(O)(CSc1cc(C(F)(F)F)cc(C(F)(F)F)c1)C(=O)Nc1cccc(C(F)(F)C(F)(F)F)c1 (racemic) | 98% | 109% | 111% | 8% | 104% | 109% | 75% | 9% | 7% | 121% | 135% | 135% | 86% | 109% |  |  |  |  | 
4 | CC(O)(COc1cc(C(F)(F)F)cc(C(F)(F)F)c1)C(=O)Nc1ccc(S(F)(F)(F)(F)F)cc1 (racemic) | 95% | 87% | 93% | 6% | 106% | 99% | 103% | 16% | 8% | 103% | 109% | 113% |  |  |  |  |  |  | 
5 | CC1(C)C(=O)N(c2cccc(S(F)(F)(F)(F)F)c2)C(=S)N1c1cccc(C(F)(F)F)c1 | 87% | 87% | 80% | 23% | 94% | 96% | 79% | 69% | 58% | 94% | 101% | 108% |  |  |  |  |  |  | 
6 | CC1(C)C(=O)N(c2ccc(C#N)cc2C(F)(F)F)C(=S)N1c1ccc(S(F)(F)(F)(F)F)cc1 | 103% | 89% | 82% | 12% | 106% | 104% | 78% | 25% | 17% | 111% | 114% | 115% |  |  |  |  |  |  | 
7 | CC(O)(COc1cccc(S(F)(F)(F)(F)F)c1)C(=O)Nc1cc(C(F)(F)F)cc(C(F)(F)F)c1 (racemic) | 90% | 92% | 83% | 2% | 107% | 105% | 29% | 12% | 2% | 101% | 119% | 117% |  |  |  |  |  |  | 
8 | CC(O)(COc1cc(C(F)(F)F)cc(C(F)(F)F)c1)C(=O)Nc1cccc(S(F)(F)(F)(F)F)c1 (racemic) | 87% | 91% | 67% | 2% | 104% | 105% | 102% | 13% | 4% | 104% | 114% | 116% |  |  |  |  |  |  | 
9 | CC1(C)C(=O)N(c2ccc(C#N)cc2C(F)(F)F)C(=S)N1c1cccc(S(F)(F)(F)(F)F)c1 | 88% | 89% | 85% | 36% | 104% | 104% | 93% | 60% | 56% | 104% | 103% | 110% |  |  |  |  |  |  | 
10 | CC(O)(COc1ccc(S(F)(F)(F)(F)F)cc1)C(=O)Nc1cc(C(F)(F)F)cc(C(F)(F)F)c1 (racemic) | 96% | 91% | 97% | 8% | 102% | 106% | 52% | 13% | 7% | 104% | 109% | 115% |  |  | 3.08 µL/min/mg | 7.5 h | 0.091 | 13.4% | > 25 µM
11 | CC(O)(COc1cccc(S(F)(F)(F)(F)F)c1)C(=O)Nc1ccc([N+](=O)[O-])c(C(F)(F)F)c1 (racemic) | 86 - 107% | 94 - 113% | 100 - 103% | 1 - 3% | 97 - 104% | 100 - 106% | 62 - 92% | 13 - 14% | 2% | 115 - 122% | 118 - 124% | 121 - 129% |  |  | 3.21 µL/min/mg | 7.18 h | 0.015 | 38.1% | > 25 µM
